The source of these data is PubChem BioAssay AID624268 (The Scripps Research Institute Molecular Screening Center, 2012).

One may read the inhibition as the change of the read-out against control, counted positive when it falls.

Out of some 360,000 compounds screened, about 1,500 (0.42%) were called active.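 The calls were made as follows: active = inhibition above a per-plate cutoff of the control wells' mean inhibition plus 3 SD (cut at about 5.5% in these data); inactive = the rest.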 The sample as a whole holds a higher share of actives than the screen did.

The assay deals with methionyl-tRNA synthetase (Trypanosoma brucei brucei). Put plainly: inhibition of trypanosome methionyl-tRNA synthetase – biochemical, luminescence, primary screen (AID 624268).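 Also: 0% = DMSO wells median and 100% = median of wells with control inhibitor compound.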 Particulars: purified T. brucei MetRS, ATP depletion, Kinase-Glo luminescence; at 11.9 µM; hits give high values. The method, boiled down:
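technique = Kinase-Glo luminescence, ATP depletion format | system = purified MetRS (methionyl-tRNA synthetase) enzyme from Trypanosoma brucei | timing = 15 min preincubation, 2 h reaction, all 25 °C | evaluation = percent inhibition versus plate control medians | dosing = single dose, 11.9 µM final nominal, 0.9% final DMSO | also added = substrates ATP, L-methionine and bulk Escherichia coli tRNA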
In general terms: Kinase-Glo measures the ATP left after a reaction by luminescence.
On to `Cc1cccc(C)c1-n1nnnc1C(CCc1ccccc1)N1CCN(C/C=C/c2ccccc2)CC1` (stereo not drawn), for which the inhibition was -1% (inactive). Then `COc1ccc(OCC(O)CNC(=O)Nc2ccc(Cl)cc2)cc1` (stereo not drawn), with 60.1% (active).

On to `Cc1ccc(C(=O)Nc2ccc(C)c(S(=O)(=O)N(C)C)c2)s1`, for which the inhibition is -0.69% (inactive). Then `CC(C)CCNC(=O)C1CCCN(S(=O)(=O)c2ccc(F)cc2)C1` (stereo not drawn), with -0.46% (inactive); and `OC(c1cc(Cl)cc(Cl)c1)c1ncc(-c2ccccc2C(F)(F)F)[nH]1` (stereo not drawn), with 58% (active). The figure for `Cc1ccc2[nH]cc(CCCN3C(=O)c4ccccc4C3=O)c2c1` is -0.1% (inactive); for `CCOC(=O)CC1=CC(=O)Nc2ccccc2N1` it is -0.37% (inactive).

As to `COC(=O)c1c(CCl)noc1C(=O)NC(C)C`, the inhibition was -0.34% (inactive).

For `Cn1nc(-c2ccc(Cl)cc2)c2cc(C(=O)NCc3ccco3)sc21`, the inhibition is 2.08% (inactive).

As to `Cc1ccc(-c2nc(COC(=O)c3c(C)noc3C)cs2)cc1`, the inhibition is -0.6% (inactive). Regarding `O=C(O)c1cccnc1Sc1ncnc2sc3c(c12)CCC3`, the inhibition was -0.25% (inactive).

With `O=c1c(-c2ccc(Cl)cc2)[n+]([O-])c2ccccc2n1OCc1nc2ccccc2[nH]1`, the inhibition is -0.49% (inactive).

Regarding `O=C(CN1C(=O)CC(c2ccccc2)S(=O)(=O)c2ccccc21)NC1CCCC1` (stereo not drawn), the inhibition was -0.4% (inactive). Then `CC(Oc1ccccc1F)C(=O)NN` (stereo not drawn), with -0.07% (inactive).

As to `CSCCC(NC(=O)c1cc([N+](=O)[O-])cc([N+](=O)[O-])c1)c1nc2ccccc2[nH]1` (stereo not drawn), the inhibition was 3.68% (inactive). The figure for `Cc1ccc(S(=O)(=O)c2c[nH]c3ccc(Cl)cc3c2=O)cc1` is 40.4% (active); for `COc1ccc(CNC(=O)C(C)NCc2ccccc2Cl)cc1` (stereo not drawn) it is -0.92% (inactive). Then `CN(C(=O)CSc1nnc(-c2ccc3c(c2)OCO3)o1)C1CCS(=O)(=O)C1` (stereo not drawn), with -0.28% (inactive). The figure for `Cc1cc(O)c(NC(=O)c2ccc(C)c([N+](=O)[O-])c2)cc1C` is -1.17% (inactive); for `c1ccc(CCc2ccccn2)cc1` it is -0.47% (inactive); for `CCOc1ccc(NC(=O)CC(Cc2ccc(Cl)cc2)C(=O)O)cc1` (stereo not drawn) it is -0.95% (inactive). Consider `O=C(/C=C(O)/C=C/c1ccc(O)cc1)/C=C/c1ccc(O)cc1`, for which the inhibition is -0.28% (inactive).

`CC(=O)Nc1cc(-c2cccc(CO)c2)cn2c(-c3cccc(C(F)(F)F)c3)cnc12`: the inhibition was -0.15% (inactive).
